Data on 13 molecules can be found in ChEMBL document CHEMBL4004827, “Exploration of DAPI analogues: Synthesis, antitrypanosomal activity, DNA binding and fluorescence properties” (Eur J Med Chem, 2017).

Series [1] can be described thus: Binding affinity to poly(dA-dT)n DNA (unknown origin) assessed as change in melting temperature at 0.3 molar ratio of compound:DNA by spectrophotometric analysis. In short, it runs like this:
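Thermal melting with poly(dA-dT) in CAC 10 buffer (10 mM cacodylic acid, 1 mM EDTA, 100 mM NaCl, pH 7.0), 1 cm quartz cuvettes, heated at 0.5 °C/min. DNA concentration set by absorbance at 260 nm; 0.3 mol compound per mol DNA, DNA alone as control. Tm taken from peak of first-derivative (dA/dT) curve; ΔTm = Tm complex − Tm free DNA.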

A short description of series [2]: Selectivity index, ratio of IC50 for rat L6 cells to IC50 for Trypanosoma brucei rhodesiense STIB900 bloodstream forms. It counts as toxicity. To be noted: read-out: Ratio IC50. In short, it runs like this: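 Selectivity index calculated as IC50 in L6 cells divided by IC50 against T. b. rhodesiense STIB900.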
Series [3] has as its system Trypanosoma brucei rhodesiense. Nature of the series: Antitrypanosomal activity against Trypanosoma brucei rhodesiense STIB900 bloodstream forms after 70 hrs by Alamar blue assay. It counts as functional. The conditions noted are these: STIB900, 70 h. In short, it runs like this:
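In vitro viability assay on T. b. rhodesiense strain STIB900; values are the average of duplicate determinations.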

Series [4] relates to Trypanosoma brucei rhodesiense. Nature of the series: Potency index, ratio of DAPI IC50 to compound IC50 for Trypanosoma brucei rhodesiense STIB900 bloodstream forms. The format is functional.
Series [5] can be described thus: Binding affinity to poly(dA-dT)n DNA minor groove (unknown origin) assessed as positive induced CD signal at 1:20 to 5:20 molar ratio of compound:DNA by CD spectroscopic analysis. In short, it runs like this: (§1)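 CD spectra recorded at 25 °C in MES 10 buffer (10 mM MES, 100 mM NaCl, 1 mM EDTA) over a series of compound-to-DNA ratios.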
Series [6] relates to Trypanosoma brucei rhodesiense. Nature of the series: Antitrypanosomal activity against Trypanosoma brucei rhodesiense STIB900 infected in NMRI mouse assessed as aparasitemic mouse at 5 mg/kg, ip for 4 consecutive days starting from day 3 post infection measured up to day 60 post infection relative to control. The format is functional. In short, it runs like this:
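STIB900 acute-stage mouse model of T. b. rhodesiense infection; compound given intraperitoneally at 5 mg/kg daily for four consecutive days (4 × 5 mg/kg), 4 infected mice per group; cure rate reported as mice cured out of 4.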

A further series relates to L6. Nature of the series: Cytotoxicity against rat L6 cells. It counts as cell-based.
The nature of series [7]: Binding affinity to poly(dA-dT)n DNA minor groove (unknown origin) assessed as positive induced CD signal at 1:20 to 8:20 molar ratio of compound:DNA by CD spectroscopic analysis. In short, it runs like this: as §1
A further series concerns Mus musculus. Nature of the series: Toxicity in NMRI mouse infected with Trypanosoma brucei rhodesiense STIB900 assessed as death at 5 mg/kg, ip for 4 consecutive days starting from day 3 post infection. The format is organism-based. To be noted: in vivo. In short, it runs like this: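 Acute-stage STIB900 mouse model, four infected mice per compound, given 5 mg/kg intraperitoneally once daily on four consecutive days (4 × 5 mg/kg). Deaths among treated mice were counted out of 4, alongside cure of survivors. Other protocol details follow an earlier report.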

Active and inactive are the calls of the source. No cut-off for these calls is given here.

As to `COc1cc(C(=N)N)ccc1-c1cc2ccc(C(=N)N)cc2[nH]1`, the ΔTm (usually the shift of the melting midpoint relative to a reference) in [1] was more than 26 °C. The selectivity ratio in series [2] turned out to be 4880. Further, the IC50 (usually the concentration at which inhibition is half-maximal) in series [3] came to 0.006 µM; with L6, 29.6 µM. Also, in series [4], the “Ratio IC50” value is 2 - 6. Further, the outcome in [5] was Active. For the same molecule, the Activity in series [6] was determined as 100%.

Regarding `N=C(N)c1ccc2[nH]c(-c3ccc(C(=N)N)o3)cc2c1`, the shift in melting temperature (ΔTm) in series [1] was 21.4 °C. In [2], the selectivity ratio turned out to be 900. The results for the IC50 (in series [3]; in the series with L6) were 0.003 µM and 2.7 µM, respectively. Further, the “Ratio IC50” value in series [4] was 2 - 6. In addition, the result in series [5] was Active. Also, in [6], the Activity was 100%.

For `N=C(N)c1ccc(-c2cc3cc(C(=N)N)ccc3[nH]2)cc1`, the shift in melting temperature (ΔTm) in [1] stood at 19.2 °C.

On to `Cc1cc(-c2cc3ccc(C(=N)N)cc3[nH]2)ccc1C(=N)N`, for which the thermal shift (ΔTm) in series [1] is more than 26 °C. Besides, the selectivity ratio in series [2] came to 3140. The half-maximal inhibitory concentration (IC50) in series [3] was 0.005 µM; in the series with L6, 15.7 µM. The “Ratio IC50” value in series [4] was 2 - 6. Moreover, the Activity in series [6] is reported as 75%.

In the case of `Cc1cc(-c2cc3cc(C(=N)N)ccc3[nH]2)ccc1C(=N)N`, the ΔTm in [1] came to 15.3 °C. The selectivity ratio in series [2] was 7830. Besides, the half-maximal inhibitory concentration (IC50) turned out to be 0.003 µM in [3] and 23.5 µM with L6. Besides, the “Ratio IC50” value in [4] was 2 - 6. For the same molecule, the Activity in [6] worked out at 75%.

For `N=C(N)c1ccc(-c2cc3ccc(C(=N)N)cc3[nH]2)cc1` [DAPI], the ΔTm in series [1] is more than 27 °C. Besides, the selectivity ratio in series [2] worked out at 48. The outcome in series [5] was Active.

On to `N=C(N)c1ccc2[nH]c(-c3ccc(C(=N)N)nc3)cc2c1`, for which the ΔTm in [1] amounted to 12.1 °C. Besides, the selectivity ratio in series [2] came to 394. The 50% inhibitory concentration (IC50) came out at 0.005 µM in series [3] and 1.8 µM in the series with L6. Further, the “Ratio IC50” value in [4] is 2 - 6. The Activity in series [6] came to 25%.

On to `COc1ccc(-c2cc3ccc(C(=N)N)cc3[nH]2)cc1`, for which, in [1], the ΔTm came out at 12.6 °C. In addition, the selectivity ratio in series [2] turned out to be 6. Further, the IC50 in series [3] was determined as 4.87 µM; with L6, 29 µM.

Turning to `N=C(N)c1ccc(-c2cc3ccc(C(=N)N)cc3[nH]2)nc1`, the ΔTm in series [1] turned out to be 22.1 °C. In addition, the selectivity ratio in series [2] was determined as 133. The 50% inhibitory concentration (IC50) in series [3] was 0.024 µM; in the series with L6, 3.2 µM. Also, in series [7], the result was Active. For the same molecule, the Activity in series [6] came out at 100%.

`N=C(N)c1ccc2cc(-c3ccc(C(=N)N)o3)[nH]c2c1`: the Activity entry with Mus musculus is reported as “Toxic”. Moreover, the shift in melting temperature (ΔTm) in [1] turned out to be 11 °C. Further, the selectivity ratio in series [2] is 800. Besides, the concentration for half-maximal inhibition (IC50) in series [3] worked out at 0.009 µM; with L6, 7.2 µM. Further, the “Ratio IC50” value in [4] was 2 - 6. In addition, the result in [6] was inactive.

For `N=C(N)c1ccc2cc(-c3ccc(C(=N)N)s3)[nH]c2c1`, in [1], the thermal shift (ΔTm) was 10 °C. Further, the selectivity ratio in series [2] amounted to 409. Besides, the IC50 came to 0.011 µM in series [3] and 4.5 µM with L6. In [4], the “Ratio IC50” value was 2 - 6.

Take `N=C(N)c1ccc2cc(-c3ccc(C(=N)N)nc3)[nH]c2c1`: in series [1], the ΔTm was found to be 15.3 °C. In addition, the selectivity ratio in series [2] came to 667. Also, the concentration for half-maximal inhibition (IC50) worked out at 0.003 µM in series [3] and 2 µM in the series with L6. Moreover, the “Ratio IC50” value in series [4] is given as 2 - 6. Besides, the Activity in series [6] stood at 25%.

Take `N=C(N)c1ccc(-c2cc3cc(C(=N)N)ccc3[nH]2)nc1`: in [1], the ΔTm is more than 26 °C. Besides, in series [2], the selectivity ratio turned out to be 5320. Further, the results for the IC50 (in series [3]; in the series on L6) were 0.004 µM and 21.3 µM, respectively. Further, the “Ratio IC50” value in [4] is on record as 2 - 6. Besides, the Activity in series [6] is 100%.
